Values after ≈ are worked out from the molar mass of the structure shown.
Legend:
[1] = tested on: Mus musculus; test: In vivo antitumor activity against P388 Lymphocytic Leukemia measured as Survivors on day 5 at 1500 mg/kg; 6/6; type: functional
[2] = tested on: Mus musculus; test: In vivo antitumor activity against P388 Lymphocytic Leukemia measured as Survivors on day 5 at 187.5 mg/kg; 6/6; type: functional
[3] = tested on: Mus musculus; test: In vivo antitumor activity against P388 Lymphocytic Leukemia measured as Survivors on day 5 at 750 mg/kg; 6/6; type: functional
[4] = tested on: Mus musculus; test: In vivo antitumor activity against P388 Lymphocytic Leukemia in mice at 1500 mg/kg expressed as T/C value; type: functional
[5] = tested on: Mus musculus; test: In vivo antitumor activity against P388 Lymphocytic Leukemia in mice at 187.5 mg/kg expressed as T/C value; type: functional
[6] = tested on: Mus musculus; test: In vivo antitumor activity against P388 Lymphocytic Leukemia measured as Survivors on day 5 at 375 mg/kg; 6/6; type: functional
[7] = tested on: Mus musculus; test: In vivo antitumor activity against P388 Lymphocytic Leukemia in mice at 750 mg/kg expressed as T/C value; type: functional
[8] = tested on: A204; test: In vitro cytotoxicity against human A204 Rhabdomyosarcoma cell line; type: functional, cell-based
How it was run: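 A204 human rhabdomyosarcoma soft-agarose colony assay. 10^4 trypsin/EDTA-dissociated cells in 0.3% agarose over a 0.5% agarose base, in DMEM with 10% FCS, at 37 °C and 5% CO2. Compound was applied in an upper medium layer on day 1 for 24 h, then washed out. Colonies >60 µm were counted after 7–9 days by tetrazolium stain and image analysis. Quadruplicates with vehicle controls, at least four concentrations up to 100 or 1000 µg/mL. IC50 from a monoexponential least-squares fit over at least three preparations, mean ± SE.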

[9] = tested on: Mus musculus; test: In vivo antitumor activity against P388 Lymphocytic Leukemia in mice at 375 mg/kg expressed as T/C value
[10] = tested on: Mus musculus; test: In vivo antitumor activity against P388 Lymphocytic Leukemia measured as Survivors on day 5 at 17.75 mg/kg; 5/6; type: functional
[11] = tested on: Mus musculus; test: In vivo antitumor activity against P388 Lymphocytic Leukemia measured as Survivors on day 5 at 35.5 mg/kg; 6/6; type: functional
[12] = tested on: Mus musculus; test: In vivo antitumor activity against P388 Lymphocytic Leukemia in mice at 35.5 mg/kg expressed as T/C value; type: functional
[13] = tested on: Mus musculus; test: In vivo antitumor activity against P388 Lymphocytic Leukemia measured as Survivors on day 5 at 71 mg/kg; 5/6; type: functional
[14] = tested on: Mus musculus; test: In vivo antitumor activity against P388 Lymphocytic Leukemia in mice at 17.75 mg/kg expressed as T/C value; type: functional
[15] = tested on: Mus musculus; test: In vivo antitumor activity against P388 Lymphocytic Leukemia in mice at 71 mg/kg expressed as T/C value; type: functional
[16] = tested on: Mus musculus; test: In vivo antitumor activity against P388 Lymphocytic Leukemia in mice at 8.88 mg/kg expressed as T/C value; type: functional
[17] = tested on: Mus musculus; test: In vivo antitumor activity against P388 Lymphocytic Leukemia measured as Survivors on day 5 at 8.88 mg/kg; 6/6; type: functional
[18] = tested on: Mus musculus; test: In vivo antitumor activity against P388 Lymphocytic Leukemia measured as Survivors on day 5 at 23 mg/kg; 6/6; type: functional
[19] = tested on: Mus musculus; test: In vivo antitumor activity against P388 Lymphocytic Leukemia measured as Survivors on day 5 at 11.50 mg/kg; 6/6; type: functional; conditions: dose 11.5 mg/kg
[20] = tested on: Mus musculus; test: In vivo antitumor activity against P388 Lymphocytic Leukemia in mice at 46 mg/kg expressed as T/C value; type: functional
[21] = tested on: Mus musculus; test: In vivo antitumor activity against P388 Lymphocytic Leukemia measured as Survivors on day 5 at 92 mg/kg; 6/6; type: functional
[22] = tested on: Mus musculus; test: In vivo antitumor activity against P388 Lymphocytic Leukemia in mice at 11.50 mg/kg expressed as T/C value; type: functional; conditions: dose 11.5 mg/kg
[23] = tested on: Mus musculus; test: In vivo antitumor activity against P388 Lymphocytic Leukemia in mice at 23 mg/kg expressed as T/C value; type: functional
[24] = tested on: Mus musculus; test: In vivo antitumor activity against P388 Lymphocytic Leukemia measured as Survivors on day 5 at 46 mg/kg; 6/6; type: functional
[25] = tested on: Mus musculus; test: In vivo antitumor activity against P388 Lymphocytic Leukemia in mice at 92 mg/kg expressed as T/C value; type: functional
[26] = tested on: Mus musculus; test: Weight difference when tested in vivo for antitumor activity against P388 Lymphocytic Leukemia; type: functional

CC(C)C(O)(C(=O)OCC1CC[N+]2([O-])CC[C@@H](O)[C@@H]12)C(C)O (stereo partly drawn)
Survivors [1]: 6
Survivors [2]: 6
Survivors [3]: 6
T/C [4]: 106%
T/C [5]: 94%
Survivors [6]: 6
T/C [7]: 95%
IC50 [8]: 320 µg/mL (≈ 1010 µM)
T/C [9]: 106%

CCC(O)(C(=O)OCC1=CC[N+]2([O-])CC[C@H](OC(=O)[C@@](O)(CC)c3ccccc3)[C@@H]12)c1ccccc1 (stereo partly drawn)
Survivors [10]: 5
Survivors [11]: 6
T/C [12]: 106%
Survivors [13]: 5
T/C [14]: 100%
T/C [15]: 109%
T/C [16]: 107%
Survivors [17]: 6

CC(C)C(O)(C(=O)OCC1=CCN2CC[C@@H](O)[C@@H]12)C(C)O (stereo partly drawn) [INDICINE]
IC50 [8]: 34 µg/mL (≈ 114 µM)

CC(C)C(O)(C(=O)O[C@@H]1CCN2CC[C@H](CO)[C@H]12)C(C)O (stereo partly drawn)
Survivors [18]: 6
Survivors [19]: 6
T/C [20]: 105%
Survivors [21]: 6
T/C [22]: 111%
T/C [23]: 107%
Survivors [24]: 6
T/C [25]: 98%
Weight difference [26]: -1.2

CC1C(=O)O[C@@H]2CCN3CC=C(COC(=O)C(C)(O)C1(C)O)[C@H]23 (stereo partly drawn)
IC50 [8]: 316 µg/mL (≈ 971 µM)

Reference: ChEMBL document CHEMBL1124172 (J Med Chem, 1988)
